Experimental data as given in article PMC3251632 (Cancer research, 2011).
“Also recorded” adds a separate entry of the source.

Key:
CFPAC tumors = experiment: Xenograft CFPAC tumor growth; assay type: in vivo, human tumor in nude mice; details: daily treatment for one week, CFPAC-bearing nude mice, n = 12 per group
Summary of the method: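 Female nu/nu mice, 8–12 weeks old, carried 2 × 10^6 CFPAC cells in the flank. Treatment began ~2 weeks after implantation (mean diameter ~6–7 mm) and was given daily for one week, n = 12 per group. Tumour growth was measured by caliper as mean diameter. Groups were compared by one-tailed Student's t test.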

Akt = Akt phosphorylation in CFPAC cells; assay type: cell-based, human
σ-2 receptor = σ-2 receptor (Homo sapiens, UniProt Q5BJF2); experiment: Competitive displacement of fluorescent sigma-2 ligand SW120; assay type: binding, human (CFPAC cells); details: compared to non-conjugated SV119; CFPAC cells
[1] = ref ([30]–[32]); cited from earlier work
Panc02 cells = experiment: Caspase-3 activation; assay type: cell-based, mouse; details: 10 μM, 24 h, flow cytometry
[2] = SW43 by itself, vs SV119; ref ([24]); cited from earlier work
Panc02 tumors [3] = experiment: Syngeneic Panc02 tumor growth and survival; assay type: in vivo, mouse (C57BL/6); details: C57BL/6 mice with Panc02 tumors; supplementary Fig. 4
Summary of the method: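 Female C57BL/6 mice, 8–12 weeks old, carried 1 × 10^6 Panc02 cells in the flank. Dosing began ~2 weeks after implantation (mean diameter ~6–7 mm): i.p. every other day for two weeks, n = 12 per group. Mice were euthanised at tumour ulceration or a mean diameter of 15 mm. Survival was plotted as Kaplan-Meier curves and compared by log-rank test.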

Panc02 tumors [4] = experiment: In vivo apoptosis in Panc02 tumors; parameters: species or system mouse (C57BL/6); details: single i.p. dose (S2-Bim 400 μg), next day, n = 3
Summary of the method: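 Female C57BL/6 mice, 8–12 weeks old, received 1 × 10^6 Panc02 cells subcutaneously in the right flank. At two weeks (mean tumour diameter ~5 mm) they got a single i.p. dose of 400 μg. Tumours were harvested 24 h later. For TUNEL, tumours were stained directly. For caspase-3, tumours were minced to 1 mm and digested 45 min in RPMI with 1 mg/mL collagenase and 0.1 mg/mL DNase, filtered, ACK-lysed, resuspended in PBS pH 7.4, fixed in 1% paraformaldehyde, and read by flow cytometry for activated caspase-3.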

[5] = test system: pancreatic cancer cell lines; experiment: Killing capacity in additional pancreatic cancer cell lines in vitro; assay type: cell-based; details: all cell lines under investigation; supplementary Fig. 3

σ-2 receptor, sequence (Q5BJF2 whole entry): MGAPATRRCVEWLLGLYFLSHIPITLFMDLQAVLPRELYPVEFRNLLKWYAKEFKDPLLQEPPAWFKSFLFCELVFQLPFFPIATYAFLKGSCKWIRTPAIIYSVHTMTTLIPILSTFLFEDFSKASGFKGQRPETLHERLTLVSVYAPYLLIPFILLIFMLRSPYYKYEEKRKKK

Compound: COc1ccc(C)cc1NC(=O)OC1C[C@H]2CCC[C@@H](C1)N2CCCCCCN (stereo partly drawn) [SV119]
- tumor growth, CFPAC xenograft (in words) (CFPAC tumors): somewhat reduced tumor growth rate
- activation status of the two central kinases (Akt and p70 S6 kinase) (Akt; SV119 alone, 24 hours, also p70 S6 kinase (data not shown)): incapable of altering the activation status of these two central kinases

Compound: CC(C)=CCN1CC[C@]2(C)c3cc(O)ccc3C[C@H]1[C@H]2C [(+)-pentazocine, reference compound]
- displacement of SW120 (in words) (σ-2 receptor): unable to compete off SW120

Compound: CC1(C)CCC(c2ccc(Cl)cc2)=C(CN2CCN(c3ccc(C(=O)NS(=O)(=O)c4ccc(N[C@H](CCN5CCOCC5)CSc5ccccc5)c(S(=O)(=O)C(F)(F)F)c4)cc3)CC2)C1 [ABT-263]
- oral bioavailability (in words) [1]: orally bioavailable

Compound: LDPKLMKEEQMSQAQLFTRSFDDGL-OH [S2-CTMP-4]
- fold increase in apoptosis (caspase-3 induction) vs SV119 alone (Panc02 cells): 1.3 fold
- interference with Akt activation (phosphorylation) (Akt; CFPAC cells, 24 hours post-treatment): capable of interfering with Akt activation

Compound: COc1ccc(C)cc1NC(=O)OC1CC2CCCC(C1)N2CCCCCCCCCCN (stereo not drawn) [SW43]
- cytotoxicity relative to SV119 [2]: twice as cytotoxic by itself

Compound: EIWIAQEARRIGAEFNAYYAR-OH [S2-BimX]
- tumor growth, CFPAC xenograft (in words) (CFPAC tumors): somewhat reduced tumor growth rate; also recorded: elicited SV119 baseline activity
- displacement of SW120 (in words) (σ-2 receptor): displaced SW120 in a dose-dependent fashion
- time by which all mice had died (Panc02 tumors [3]): 43 days post tumor inoculation
- tumor cell apoptosis (activated caspase-3) in words (Panc02 tumors [4]): only background signals
- potency / response of pancreatic cancer cell lines (in words) [5]: virtually no activity in all cell lines tested; also recorded: complete loss of killing activity
